Measurements as given in ChEMBL document CHEMBL1152541, “Staurosporine tethered peptide ligands that target cAMP-dependent protein kinase (PKA): optimization and selectivity profiling” (Bioorg Med Chem, 2009).
Each block holds one compound with its values, some of them ahead of it. *1 amine or outer side, *2 acyl side, *3 side chain or, on linkers, in order; H or OH if unused. Where a SMILES comes first, the peptide text is derived from it. Bridges are numbered along the chain shown (N, C = ends). [ ]: non-standard residue; d: D form. The star is where a group is joined. Staurosporine = CO[C@@H]1[C@H](N(C)*)C[C@H]2O[C@]1(C)n1c3ccccc3c3c4c(c5c6ccccc6n2c5c31)C(=O)NC4; Suc = O=C(CCC(=O)[*:2])[*:1]; Dap = NC[C@H](N)C(=O)O; βAla = NCCC(=O)O

Assays:
[1] = target: Mitogen-activated protein kinase 10 (Homo sapiens) (UniProt P53779); experiment: Binding affinity to human JNK3 at 500 nM by cell-based competition binding assay relative to control in presence of DTT
How it was run: (§1)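 Competition binding screen (Ambit) across a panel of 90 kinases, scoring test ligand displacement of each kinase's binding relative to control. The screen ran under reducing conditions with 7.5 mM DTT.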

[2] = target: T1, Tyrosine-protein kinase ZAP-70 (Homo sapiens) (UniProt P43403); experiment: Ratio of staurosporine to compound binding affinity to human ZAP70 in presence of DTT
T1 sequence (whole entry): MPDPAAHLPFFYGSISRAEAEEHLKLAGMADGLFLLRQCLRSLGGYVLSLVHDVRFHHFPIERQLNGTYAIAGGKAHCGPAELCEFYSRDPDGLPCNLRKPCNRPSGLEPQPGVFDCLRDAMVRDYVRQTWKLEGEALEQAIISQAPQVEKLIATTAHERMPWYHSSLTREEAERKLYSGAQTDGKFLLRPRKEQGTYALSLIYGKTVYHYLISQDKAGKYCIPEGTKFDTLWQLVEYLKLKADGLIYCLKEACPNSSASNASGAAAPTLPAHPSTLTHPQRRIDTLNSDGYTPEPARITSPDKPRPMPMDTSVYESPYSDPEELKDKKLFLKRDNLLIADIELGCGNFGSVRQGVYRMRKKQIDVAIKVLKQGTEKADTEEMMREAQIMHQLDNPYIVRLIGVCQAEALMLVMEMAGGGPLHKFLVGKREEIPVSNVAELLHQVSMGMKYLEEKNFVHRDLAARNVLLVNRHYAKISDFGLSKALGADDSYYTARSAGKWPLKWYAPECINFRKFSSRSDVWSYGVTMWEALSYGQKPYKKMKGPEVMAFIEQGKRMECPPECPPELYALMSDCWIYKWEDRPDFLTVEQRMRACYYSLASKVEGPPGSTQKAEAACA

[3] = target: Mitogen-activated protein kinase 3 (Homo sapiens) (UniProt P27361); experiment: Binding affinity to human ERK1 at 500 nM by cell-based competition binding assay relative to control in presence of DTT
How it was run: (§2)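 Commercial (Ambit) competitive kinase-binding panel of 90 kinases measured the binding profile. Run under reducing conditions of 7.5 mM DTT. Binding is expressed relative to control.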

[4] = target: Serine/threonine-protein kinase PAK 2 (Homo sapiens) (UniProt Q13177); experiment: Binding affinity to human PAK2 at 500 nM by cell-based competition binding assay relative to control in presence of DTT
[5] = target: Mitogen-activated protein kinase 8 (Homo sapiens) (UniProt P45983); experiment: Binding affinity to human JNK1 at 500 nM by cell-based competition binding assay relative to control in presence of DTT; how it was run: as §1
[6] = target: Atypical kinase COQ8A, mitochondrial (Homo sapiens) (UniProt Q8NI60); experiment: Binding affinity to human ADCK3 at 200 nM by cell-based competition binding assay relative to control in presence of DTT
How it was run: (§3)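 Kinase binding profiling ran on a commercial (Ambit) competitive binding screen against a panel of 90 kinases. The screen used reducing conditions with 7.5 mM DTT. To withstand the DTT, the bivalent ligand was tested as its amide isostere, with the disulfide replaced. A staurosporine derivative carrying a 3 β-alanine linker was run as the reference compound.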

[7] = target: T2, Activin receptor type-1B (Homo sapiens) (UniProt P36896); experiment: Binding affinity to human ACVR1B at 200 nM by cell-based competition binding assay relative to control in presence of DTT; how it was run: as §3
T2 sequence (whole entry): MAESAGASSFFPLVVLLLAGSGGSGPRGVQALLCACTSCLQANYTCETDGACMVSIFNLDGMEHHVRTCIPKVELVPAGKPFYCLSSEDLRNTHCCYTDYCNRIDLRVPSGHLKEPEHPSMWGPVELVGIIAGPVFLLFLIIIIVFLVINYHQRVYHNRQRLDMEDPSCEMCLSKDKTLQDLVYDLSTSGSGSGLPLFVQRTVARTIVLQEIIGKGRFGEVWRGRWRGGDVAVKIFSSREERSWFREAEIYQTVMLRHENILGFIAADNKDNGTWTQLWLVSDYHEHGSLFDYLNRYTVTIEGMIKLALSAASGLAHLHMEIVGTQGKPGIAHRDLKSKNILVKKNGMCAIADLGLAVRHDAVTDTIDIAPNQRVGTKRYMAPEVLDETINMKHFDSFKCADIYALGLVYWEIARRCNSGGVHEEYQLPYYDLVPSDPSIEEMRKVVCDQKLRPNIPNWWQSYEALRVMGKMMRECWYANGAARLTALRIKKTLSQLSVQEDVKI

[8] = target: Mitogen-activated protein kinase 8 (Homo sapiens) (UniProt P45983); experiment: Binding affinity to human JNK1 at 200 nM by cell-based competition binding assay relative to control in presence of DTT; how it was run: as §1
[9] = target: ALK tyrosine kinase receptor (Homo sapiens) (UniProt Q9UM73); experiment: Binding affinity to human ALK at 50 nM by cell-based competition binding assay relative to control in presence of DTT; how it was run: as §3
[10] = target: Platelet-derived growth factor receptor beta (Homo sapiens) (UniProt P09619); experiment: Binding affinity to human PDGFRbeta at 50 nM by cell-based competition binding assay relative to control in presence of DTT
[11] = target: Ephrin type-A receptor 2 (Homo sapiens) (UniProt P29317); experiment: Binding affinity to human EPHA2 at 50 nM by cell-based competition binding assay relative to control in presence of DTT; how it was run: as §2
[12] = target: Casein kinase I isoform delta (Homo sapiens) (UniProt P48730); experiment: Binding affinity to human CSNK1D at 50 nM by cell-based competition binding assay relative to control in presence of DTT; how it was run: as §2
[13] = target: Focal adhesion kinase 1 (Homo sapiens) (UniProt Q05397); experiment: Binding affinity to human PTK2 at 50 nM by cell-based competition binding assay relative to control in presence of DTT
[14] = target: T3, Serine/threonine-protein kinase STK11 (Homo sapiens) (UniProt Q15831); experiment: Binding affinity to human LKB1 at 50 nM by cell-based competition binding assay relative to control in presence of DTT; how it was run: as §1
T3 sequence (whole entry): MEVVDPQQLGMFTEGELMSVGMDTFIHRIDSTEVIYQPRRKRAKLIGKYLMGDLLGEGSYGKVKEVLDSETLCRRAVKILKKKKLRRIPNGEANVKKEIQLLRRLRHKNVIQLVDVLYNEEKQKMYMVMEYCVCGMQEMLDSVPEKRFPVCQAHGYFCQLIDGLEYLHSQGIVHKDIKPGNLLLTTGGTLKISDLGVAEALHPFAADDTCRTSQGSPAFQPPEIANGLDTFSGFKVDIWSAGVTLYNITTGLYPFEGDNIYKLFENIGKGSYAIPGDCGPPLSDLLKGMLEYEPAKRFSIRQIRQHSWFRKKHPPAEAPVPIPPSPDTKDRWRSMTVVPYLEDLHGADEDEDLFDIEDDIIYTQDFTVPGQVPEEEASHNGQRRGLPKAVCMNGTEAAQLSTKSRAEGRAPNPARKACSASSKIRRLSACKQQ

[15] = target: T2, Activin receptor type-1B (Homo sapiens); experiment: Binding affinity to human ACVR1B at 50 nM by cell-based competition binding assay relative to control in presence of DTT; how it was run: as §3

Sequence of Mitogen-activated protein kinase 8 (Homo sapiens) (P45983 whole entry): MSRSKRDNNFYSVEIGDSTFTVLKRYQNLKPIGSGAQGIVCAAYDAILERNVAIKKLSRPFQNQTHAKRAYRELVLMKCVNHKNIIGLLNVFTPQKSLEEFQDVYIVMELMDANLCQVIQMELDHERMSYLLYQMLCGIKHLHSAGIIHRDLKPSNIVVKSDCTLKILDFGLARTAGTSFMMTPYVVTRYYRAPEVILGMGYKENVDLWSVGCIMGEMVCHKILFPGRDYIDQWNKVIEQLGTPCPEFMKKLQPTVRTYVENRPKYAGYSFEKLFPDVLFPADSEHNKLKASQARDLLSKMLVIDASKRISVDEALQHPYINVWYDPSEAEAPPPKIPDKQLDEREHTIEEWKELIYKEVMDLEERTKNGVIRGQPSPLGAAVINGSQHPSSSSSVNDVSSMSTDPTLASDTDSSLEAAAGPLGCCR
Sequence of Mitogen-activated protein kinase 10 (Homo sapiens) (P53779 whole entry): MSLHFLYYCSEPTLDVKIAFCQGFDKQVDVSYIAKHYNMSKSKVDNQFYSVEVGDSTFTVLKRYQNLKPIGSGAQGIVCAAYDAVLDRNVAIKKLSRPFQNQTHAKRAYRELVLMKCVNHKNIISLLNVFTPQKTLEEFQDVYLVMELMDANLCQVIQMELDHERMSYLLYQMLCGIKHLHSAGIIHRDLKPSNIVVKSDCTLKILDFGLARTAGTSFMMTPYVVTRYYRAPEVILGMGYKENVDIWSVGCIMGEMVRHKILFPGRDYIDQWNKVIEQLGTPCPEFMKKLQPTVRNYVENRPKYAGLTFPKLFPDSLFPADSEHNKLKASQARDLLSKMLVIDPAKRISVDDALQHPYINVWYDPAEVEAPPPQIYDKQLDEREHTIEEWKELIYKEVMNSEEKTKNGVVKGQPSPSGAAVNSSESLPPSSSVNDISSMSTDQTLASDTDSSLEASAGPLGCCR
Sequence of Mitogen-activated protein kinase 3 (Homo sapiens) (P27361 whole entry): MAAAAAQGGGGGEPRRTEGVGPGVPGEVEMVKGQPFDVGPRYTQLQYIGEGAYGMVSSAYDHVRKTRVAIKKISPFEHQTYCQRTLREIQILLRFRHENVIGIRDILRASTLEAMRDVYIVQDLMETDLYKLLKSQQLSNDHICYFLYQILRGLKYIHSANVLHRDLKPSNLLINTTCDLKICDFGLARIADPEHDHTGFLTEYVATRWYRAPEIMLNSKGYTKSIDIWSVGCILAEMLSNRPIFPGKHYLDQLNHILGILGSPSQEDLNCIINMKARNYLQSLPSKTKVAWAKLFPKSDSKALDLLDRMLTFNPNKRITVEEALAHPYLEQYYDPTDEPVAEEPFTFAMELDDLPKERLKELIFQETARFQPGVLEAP
Sequence of Ephrin type-A receptor 2 (Homo sapiens) (P29317 whole entry, canonical isoform): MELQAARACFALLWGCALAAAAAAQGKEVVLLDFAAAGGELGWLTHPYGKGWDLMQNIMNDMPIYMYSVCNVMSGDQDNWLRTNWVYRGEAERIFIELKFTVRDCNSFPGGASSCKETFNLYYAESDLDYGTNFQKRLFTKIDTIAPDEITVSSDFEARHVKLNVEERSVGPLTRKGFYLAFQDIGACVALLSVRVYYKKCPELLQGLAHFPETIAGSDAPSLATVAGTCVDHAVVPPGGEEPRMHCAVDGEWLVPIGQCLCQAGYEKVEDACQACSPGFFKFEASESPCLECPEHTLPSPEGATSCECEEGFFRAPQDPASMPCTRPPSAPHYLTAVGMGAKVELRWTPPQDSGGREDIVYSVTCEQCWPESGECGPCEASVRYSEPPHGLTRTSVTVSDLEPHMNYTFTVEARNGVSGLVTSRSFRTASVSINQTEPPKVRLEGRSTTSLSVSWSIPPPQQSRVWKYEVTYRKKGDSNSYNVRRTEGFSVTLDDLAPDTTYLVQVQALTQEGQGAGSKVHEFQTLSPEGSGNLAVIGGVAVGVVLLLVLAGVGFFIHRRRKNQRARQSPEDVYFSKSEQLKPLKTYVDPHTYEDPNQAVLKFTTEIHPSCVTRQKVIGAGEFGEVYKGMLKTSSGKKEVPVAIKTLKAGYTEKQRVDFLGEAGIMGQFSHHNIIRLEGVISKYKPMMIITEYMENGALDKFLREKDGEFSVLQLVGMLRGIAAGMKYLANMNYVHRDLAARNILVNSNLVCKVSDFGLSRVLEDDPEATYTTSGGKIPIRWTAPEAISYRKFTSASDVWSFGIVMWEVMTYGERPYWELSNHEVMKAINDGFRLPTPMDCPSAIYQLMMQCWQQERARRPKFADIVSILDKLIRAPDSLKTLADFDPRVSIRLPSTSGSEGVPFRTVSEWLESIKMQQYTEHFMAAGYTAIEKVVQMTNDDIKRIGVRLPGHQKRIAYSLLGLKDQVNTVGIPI
Sequence of Casein kinase I isoform delta (Homo sapiens) (P48730 whole entry, looked up, canonical isoform): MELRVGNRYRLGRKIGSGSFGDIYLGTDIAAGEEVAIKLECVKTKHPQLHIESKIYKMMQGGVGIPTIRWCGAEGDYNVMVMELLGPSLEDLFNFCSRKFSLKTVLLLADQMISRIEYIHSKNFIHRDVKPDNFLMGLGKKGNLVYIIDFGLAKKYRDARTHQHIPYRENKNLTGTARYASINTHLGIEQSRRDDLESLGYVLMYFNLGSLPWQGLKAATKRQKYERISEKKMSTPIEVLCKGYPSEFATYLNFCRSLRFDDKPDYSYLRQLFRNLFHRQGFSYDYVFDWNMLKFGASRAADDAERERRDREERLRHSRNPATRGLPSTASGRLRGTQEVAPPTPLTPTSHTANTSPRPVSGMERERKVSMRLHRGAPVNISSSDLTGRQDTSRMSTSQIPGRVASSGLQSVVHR
Sequence of Serine/threonine-protein kinase PAK 2 (Homo sapiens) (Q13177 whole entry): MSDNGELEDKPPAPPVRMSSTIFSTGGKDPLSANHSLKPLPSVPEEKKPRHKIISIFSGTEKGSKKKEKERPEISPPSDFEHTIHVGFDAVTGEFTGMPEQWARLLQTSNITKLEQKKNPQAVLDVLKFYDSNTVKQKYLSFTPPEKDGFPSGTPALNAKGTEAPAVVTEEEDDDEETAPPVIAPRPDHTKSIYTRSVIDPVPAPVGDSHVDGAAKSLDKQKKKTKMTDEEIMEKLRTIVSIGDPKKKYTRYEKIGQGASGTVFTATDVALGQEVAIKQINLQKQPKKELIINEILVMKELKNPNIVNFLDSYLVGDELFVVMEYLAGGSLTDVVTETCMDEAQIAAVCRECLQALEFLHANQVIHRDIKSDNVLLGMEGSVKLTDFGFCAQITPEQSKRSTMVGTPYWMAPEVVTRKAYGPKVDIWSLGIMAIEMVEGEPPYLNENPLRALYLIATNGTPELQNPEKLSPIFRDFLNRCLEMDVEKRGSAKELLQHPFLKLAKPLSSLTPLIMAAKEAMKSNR
Sequence of Atypical kinase COQ8A, mitochondrial (Homo sapiens) (Q8NI60 163-647 limits assumed): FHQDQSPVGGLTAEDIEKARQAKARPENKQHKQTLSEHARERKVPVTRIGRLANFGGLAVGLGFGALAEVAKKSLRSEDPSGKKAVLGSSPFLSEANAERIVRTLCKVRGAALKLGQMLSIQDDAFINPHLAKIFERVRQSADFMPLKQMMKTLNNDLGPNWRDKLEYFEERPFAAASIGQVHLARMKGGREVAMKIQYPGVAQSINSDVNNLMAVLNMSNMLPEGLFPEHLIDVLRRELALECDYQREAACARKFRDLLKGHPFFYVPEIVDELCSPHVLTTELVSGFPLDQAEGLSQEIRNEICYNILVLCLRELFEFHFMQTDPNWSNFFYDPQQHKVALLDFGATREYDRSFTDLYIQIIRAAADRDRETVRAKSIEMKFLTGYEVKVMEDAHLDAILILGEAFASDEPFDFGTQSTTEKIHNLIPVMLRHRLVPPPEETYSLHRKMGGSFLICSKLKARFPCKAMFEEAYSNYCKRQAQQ
Sequence of Focal adhesion kinase 1 (Homo sapiens) (Q05397 2-1052 limits assumed): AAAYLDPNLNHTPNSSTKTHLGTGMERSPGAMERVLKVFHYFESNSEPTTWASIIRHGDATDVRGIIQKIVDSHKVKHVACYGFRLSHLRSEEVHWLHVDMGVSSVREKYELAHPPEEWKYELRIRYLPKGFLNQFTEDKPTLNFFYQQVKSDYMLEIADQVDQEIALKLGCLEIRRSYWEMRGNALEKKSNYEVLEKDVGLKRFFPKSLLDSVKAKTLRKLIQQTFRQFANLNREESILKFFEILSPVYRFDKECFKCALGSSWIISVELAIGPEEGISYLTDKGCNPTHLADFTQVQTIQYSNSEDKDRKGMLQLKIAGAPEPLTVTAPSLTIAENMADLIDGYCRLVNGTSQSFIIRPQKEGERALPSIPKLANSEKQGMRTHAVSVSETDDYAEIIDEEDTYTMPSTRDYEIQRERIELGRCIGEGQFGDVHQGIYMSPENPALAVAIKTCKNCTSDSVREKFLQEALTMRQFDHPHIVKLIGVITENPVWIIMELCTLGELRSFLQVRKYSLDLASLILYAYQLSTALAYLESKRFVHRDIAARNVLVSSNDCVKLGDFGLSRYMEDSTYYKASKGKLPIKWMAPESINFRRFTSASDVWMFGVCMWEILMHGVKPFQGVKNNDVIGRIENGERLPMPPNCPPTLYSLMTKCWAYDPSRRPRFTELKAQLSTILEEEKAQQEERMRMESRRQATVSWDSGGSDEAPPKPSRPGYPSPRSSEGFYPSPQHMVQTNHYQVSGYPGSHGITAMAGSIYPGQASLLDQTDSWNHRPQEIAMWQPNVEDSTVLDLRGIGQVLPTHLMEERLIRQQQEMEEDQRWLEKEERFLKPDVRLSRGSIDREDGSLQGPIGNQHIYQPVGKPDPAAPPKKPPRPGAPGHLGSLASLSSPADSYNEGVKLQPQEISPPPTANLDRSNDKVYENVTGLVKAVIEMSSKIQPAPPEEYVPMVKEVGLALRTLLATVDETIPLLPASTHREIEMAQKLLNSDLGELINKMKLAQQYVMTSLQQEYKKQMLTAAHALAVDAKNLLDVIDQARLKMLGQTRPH

Activity [1]: 55%
Selectivity ratio [2]: 3
Activity [3]: 100%
Activity [4]: 14%
Activity [5]: 52%
Compound: CO[C@@H]1[C@H](N(C)C(=O)CCC(=O)NCCC(=O)NCCC(=O)NCCC(N)=O)C[C@H]2O[C@]1(C)n1c3ccccc3c3c4c(c5c6ccccc6n2c5c31)C(=O)NC4

Activity [6]: 96%
Activity [7]: 95%
Activity [8]: 83%
Compound: CO[C@@H]1[C@H](N(C)C(=O)CCC(=O)NCCC(=O)NCCC(=O)NCCC(=O)NCCC(=O)NCCC(=O)NCCC(=O)NCCC(=O)N[C@H]2CSSC[C@@H](C(=O)NCC(N)=O)NC(=O)CNC(=O)[C@H](Cc3ccccc3)NC(=O)[C@H](C(C)C)NC(=O)[C@H](CCCNC(=N)N)NC(=O)[C@H](Cc3ccccc3)NC(=O)[C@H](C(C)C)NC2=O)C[C@H]2O[C@]1(C)n1c3ccccc3c3c4c(c5c6ccccc6n2c5c31)C(=O)NC4 ({Staurosporine-Suc-βAla-βAla-βAla-βAla-βAla-βAla-βAla}-CVFRVFGCG-NH2; disulfide 1-8)

Activity [9]: 92%
Activity [10]: 23%
Activity [11]: 99%
Activity [12]: 100%
Activity [13]: 100%
Activity [14]: 100%
Activity [15]: 100%
Compound: CO[C@@H]1[C@H](N(C)C(=O)CCC(=O)NCCC(=O)NCCC(=O)NCCC(=O)NCCC(=O)NCCC(=O)NCCC(=O)NCCC(=O)N[C@H]2CNC(=O)C[C@@H](C(N)=O)NC(=O)CNC(=O)[C@H](Cc3ccccc3)NC(=O)[C@H](C(C)C)NC(=O)[C@H](CCCNC(=N)N)NC(=O)[C@H](Cc3ccccc3)NC(=O)[C@H](C(C)C)NC2=O)C[C@H]2O[C@]1(C)n1c3ccccc3c3c4c(c5c6ccccc6n2c5c31)C(=O)NC4 ({Staurosporine-Suc-βAla-βAla-βAla-βAla-βAla-βAla-βAla}-[Dap]VFRVFGD-NH2; lactam 1-8)
